Laboratory results published in ChEMBL document CHEMBL1134785, “Synthesis and biological evaluation of prostaglandin-F alkylphosphinic acid derivatives as bone anabolic agents for the treatment of osteoporosis” (J Med Chem, 2001).
One block for each compound: values may come before it.

Assays:
[1] = Dissociation constant was determined; type: physicochemical
[2] = molecular target: T1, Prostaglandin E2 receptor EP3 subtype (Homo sapiens, UniProt P43115); assay: Functional activity in RAT-1 cells, transiently transfected with human prostaglandin EP3 receptor; type: cell-based
T1 sequence (P43115 whole entry): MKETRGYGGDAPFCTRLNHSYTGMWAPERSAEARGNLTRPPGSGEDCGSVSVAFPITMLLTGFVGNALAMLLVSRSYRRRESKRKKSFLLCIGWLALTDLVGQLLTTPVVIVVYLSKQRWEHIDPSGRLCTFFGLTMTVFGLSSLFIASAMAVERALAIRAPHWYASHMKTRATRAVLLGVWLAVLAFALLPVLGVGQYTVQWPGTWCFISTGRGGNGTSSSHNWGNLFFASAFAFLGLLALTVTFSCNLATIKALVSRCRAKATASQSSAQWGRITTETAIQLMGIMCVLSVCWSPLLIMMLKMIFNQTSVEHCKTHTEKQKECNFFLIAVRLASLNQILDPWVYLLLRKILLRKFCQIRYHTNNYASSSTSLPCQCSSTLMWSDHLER
How it was run: (§1)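 RAT-1 cells transiently transfected with the human receptor, carrying a stably transfected, constitutively expressed β-galactosidase reporter gene. EC50 read after timed hydrolysis of a galactosidase pseudosubstrate.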

[3] = molecular target: T2, Prostaglandin E2 receptor EP1 subtype (Homo sapiens, UniProt P34995); assay: Functional activity in RAT-1 cells, transiently transfected with human prostaglandin EP1 receptor; type: cell-based; how it was run: as §1
T2 sequence (P34995 whole entry): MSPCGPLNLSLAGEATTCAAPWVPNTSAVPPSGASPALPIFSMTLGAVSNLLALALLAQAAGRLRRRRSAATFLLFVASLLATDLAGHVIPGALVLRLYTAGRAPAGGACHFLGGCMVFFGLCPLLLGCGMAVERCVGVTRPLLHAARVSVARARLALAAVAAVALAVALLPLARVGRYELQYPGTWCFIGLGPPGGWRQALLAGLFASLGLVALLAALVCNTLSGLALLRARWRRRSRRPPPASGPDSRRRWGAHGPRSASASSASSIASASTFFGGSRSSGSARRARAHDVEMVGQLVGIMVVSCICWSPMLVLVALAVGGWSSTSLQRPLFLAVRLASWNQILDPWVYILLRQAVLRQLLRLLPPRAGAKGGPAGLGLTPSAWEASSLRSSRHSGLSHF

[4] = molecular target: T3, Thromboxane A2 receptor (Homo sapiens, UniProt P21731); assay: Functional activity in RAT-1 cells, transiently transfected with human prostaglandin TP receptor; type: cell-based; how it was run: as §1
T3 sequence (P21731 whole entry): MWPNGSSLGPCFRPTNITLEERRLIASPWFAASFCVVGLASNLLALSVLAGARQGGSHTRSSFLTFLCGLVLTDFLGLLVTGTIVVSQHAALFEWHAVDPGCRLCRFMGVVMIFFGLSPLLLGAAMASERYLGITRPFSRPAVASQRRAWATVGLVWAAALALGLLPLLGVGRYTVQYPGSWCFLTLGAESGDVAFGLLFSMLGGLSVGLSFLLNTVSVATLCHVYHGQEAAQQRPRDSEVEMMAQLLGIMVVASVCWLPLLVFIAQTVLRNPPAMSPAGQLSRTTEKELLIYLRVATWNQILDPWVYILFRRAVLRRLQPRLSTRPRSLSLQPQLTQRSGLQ

[5] = molecular target: T4, Prostaglandin F2-alpha receptor (Homo sapiens, UniProt P43088); assay: In vitro binding at FP human prostaglandin receptor using [3H]PGF-2 alpha as radioligand
How it was run: (§2)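 COS-7 cells transiently transfected with hFP plasmid and harvested 48 h later. Membranes from nitrogen cavitation and 100000g spin, taken up at 1 mg protein/mL in TME buffer pH 6.0. Each well held 100 μg membrane, 5 nM [3H]PGF2α and competitor, n=3, 1 h at 23 °C. Bound label collected by GF/B filtration, washed in TME, scintillation counted.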

[6] = tested on: Rattus norvegicus; assay: Mineral apposition measured Histomorphometrically after a dose of 3 ug/kg in proximal tibial metaphysis
[7] = molecular target: T3, Thromboxane A2 receptor; assay: In vitro binding at TP human prostaglandin receptor using [3H]SQ-29,548 as radioligand
How it was run: (§3)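 Receptors stably expressed in CHO cells, collected 4-5 days after seeding. Membranes made by lysis (Tris, EDTA, protease inhibitors) and 100000g pellet, then resuspended at 1 mg protein/mL in TME. Radioligands at 5 nM: [3H]PGE2 for EP2/EP3/EP4, [3H]Iloprost for IP, [3H]SQ-29548 for TP. Competition binding with filtration and counting.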

[8] = molecular target: T2, Prostaglandin E2 receptor EP1 subtype; assay: In vitro binding at EP1 human prostaglandin receptor using [3H]PGE-2 as radioligand
How it was run: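 hEP1 transiently expressed in COS-7 cells by the hFP transfection and membrane protocol, with membranes in TME buffer pH 6.0. Competition binding used 5 nM [3H]PGE2, 1 h at 23 °C, filtration and scintillation counting.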

[9] = molecular target: Prostacyclin receptor (Homo sapiens, UniProt P43119); assay: In vitro binding at prostanoid IP receptor using [3H]iloprost as radioligand; how it was run: as §3
[10] = molecular target: T1, Prostaglandin E2 receptor EP3 subtype; assay: In vitro binding at EP3 human prostaglandin receptor using [3H]PGE-2 as radioligand; how it was run: as §3
[11] = molecular target: Prostaglandin E2 receptor EP2 subtype (Homo sapiens, UniProt P43116); assay: In vitro binding at EP2 human prostaglandin receptor using [3H]PGE-2 as radioligand; how it was run: as §3
[12] = molecular target: T4, Prostaglandin F2-alpha receptor; assay: In vitro binding at FP human prostaglandin receptor using [3H]- PGF-2 alpha as radioligand; how it was run: as §2
[13] = tested on: Rattus norvegicus; assay: Derived trabecular no measured using micro Computed Tomography(CT) after a dose of 6000 ug/kg in Vertebral Bone; type: functional, Trabecula
How it was run: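 Micro-CT of the fifth lumbar vertebra, measuring cancellous bone volume and architecture. Rats were 6 months old, OVX 60 days before treatment, then dosed daily for 60 days. Test-agent doses were 10–3000 µg/kg, given as a once-daily subcutaneous injection; 6 mg/kg/day was given to the positive-control group. Groups were compared with vehicle by ANOVA plus LSD test.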

[14] = tested on: Rattus norvegicus; assay: Endosteal mineralizing surface measured Histomorphometrically after a does of 250 ug/kg in Tibial Diaphysis; type: functional
[15] = tested on: Rattus norvegicus; assay: Derived trabecular thickness measured using micro Computed Tomography(CT) after a dose of 250 ug/kg in Vertebral Bone; type: functional, Trabecula
[16] = tested on: Rattus norvegicus; assay: Bone Formation rate/tissue vol measured Histomorphometrically after a does of 250 ug/kg in proximal tibial metaphysis; type: functional
[17] = tested on: Rattus norvegicus; assay: Tissue area measured Histomorphometrically after a dose of 250 ug/kg in Tibial Diaphysis; type: functional
[18] = tested on: Rattus norvegicus; assay: Connectivity density measured using micro Computed Tomography(CT) after a dose of 250 ug/kg in Vertebral Bone; type: functional
[19] = tested on: Rattus norvegicus; assay: Bone Volume /Tissue Volume (%)measured using micro Computed Tomography(CT) after a dose of 250 ug/kg in Vertebral Bone; type: functional
[20] = tested on: Rattus norvegicus; assay: Directly measured thickness measured using micro Computed Tomography(CT) after a dose of 250 ug/kg in Vertebral Bone; type: functional
[21] = tested on: Rattus norvegicus; assay: Trabecular no measured Histomorphometrically after a dose of 250 ug/kg in proximal tibial metaphysis; type: functional, Trabecula
[22] = tested on: Rattus norvegicus; assay: Mineral surface/bone surface measured Histomorphometrically after a dose of 250 ug/kg in proximal tibial metaphysis; type: functional
[23] = tested on: Rattus norvegicus; assay: Mineralizing apposition measured Histomorphometrically after a dose of 250 ug/kg in Tibial Diaphysis; type: functional
[24] = tested on: Rattus norvegicus; assay: Mineral apposition measured Histomorphometrically after a dose of 250 ug/kg in proximal tibial metaphysis; type: functional
[25] = tested on: Rattus norvegicus; assay: Bone Volume /Tissue Volume (%)measured Histomorphometrically after a dose of 250 ug/kg in proximal tibial metaphysis; type: functional
[26] = tested on: Rattus norvegicus; assay: Marrow area measured Histomorphometrically after a dose of 250 ug/kg in Tibial Diaphysis; type: functional
[27] = tested on: Rattus norvegicus; assay: Bone Formation rate/bone measured Histomorphometrically after a dose of 250 ug/kg in proximal tibial metaphysis; type: functional
[28] = tested on: Rattus norvegicus; assay: Periosteal mineralizing surface measured Histomorphometrically after a does of 250 ug/kg in Tibial Diaphysis; type: functional
[29] = tested on: Rattus norvegicus; assay: Trabecular thickness measured Histomorphometrically after a dose of 250 ug/kg in proximal tibial metaphysis; type: functional, Trabecula
[30] = tested on: Rattus norvegicus; assay: Endosteal eroded surface measured Histomorphometrically after a dose of 250 ug/kg in Tibial Diaphysis; type: functional
[31] = molecular target: Prostaglandin E2 receptor EP4 subtype (Homo sapiens, UniProt P35408); assay: In vitro binding at EP4 human prostaglandin receptor using [3H]PGE-2 as radioligand; how it was run: as §3
[32] = molecular target: T5, Prostaglandin D2 receptor (Homo sapiens, UniProt Q13258); assay: In vitro binding at DP human prostaglandin receptor using [3H]- PGD-2 as radioligand
T5 sequence (Q13258 whole entry): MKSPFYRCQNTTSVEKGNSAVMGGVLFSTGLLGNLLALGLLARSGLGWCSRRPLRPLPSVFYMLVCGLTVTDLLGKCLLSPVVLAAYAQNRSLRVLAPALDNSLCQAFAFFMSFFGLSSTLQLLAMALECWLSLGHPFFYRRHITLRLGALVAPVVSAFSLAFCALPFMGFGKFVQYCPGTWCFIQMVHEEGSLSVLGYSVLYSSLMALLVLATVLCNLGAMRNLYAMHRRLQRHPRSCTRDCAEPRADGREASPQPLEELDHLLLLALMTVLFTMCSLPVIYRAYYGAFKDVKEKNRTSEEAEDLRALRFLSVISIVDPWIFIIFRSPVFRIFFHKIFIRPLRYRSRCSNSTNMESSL
How it was run: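 hDP stably expressed in HEK-293 cells, collected 4-5 days after seeding. Membranes made by lysis and 100000g spin, then taken up at 1 mg protein/mL in TME buffer at pH 7.4. Competition binding used 5 nM [3H]PGD2, read by filtration and scintillation counting.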

T4 sequence (P43088 whole entry): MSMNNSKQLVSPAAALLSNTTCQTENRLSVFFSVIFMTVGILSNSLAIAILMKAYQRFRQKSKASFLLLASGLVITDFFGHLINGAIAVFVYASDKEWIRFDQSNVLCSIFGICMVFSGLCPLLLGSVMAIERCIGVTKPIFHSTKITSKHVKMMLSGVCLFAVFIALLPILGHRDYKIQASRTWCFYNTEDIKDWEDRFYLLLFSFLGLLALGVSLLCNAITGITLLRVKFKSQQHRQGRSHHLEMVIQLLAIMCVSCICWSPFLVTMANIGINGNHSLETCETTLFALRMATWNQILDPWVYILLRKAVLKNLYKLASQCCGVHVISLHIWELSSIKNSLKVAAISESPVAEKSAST
Chain of Prostacyclin receptor (P43119 whole entry): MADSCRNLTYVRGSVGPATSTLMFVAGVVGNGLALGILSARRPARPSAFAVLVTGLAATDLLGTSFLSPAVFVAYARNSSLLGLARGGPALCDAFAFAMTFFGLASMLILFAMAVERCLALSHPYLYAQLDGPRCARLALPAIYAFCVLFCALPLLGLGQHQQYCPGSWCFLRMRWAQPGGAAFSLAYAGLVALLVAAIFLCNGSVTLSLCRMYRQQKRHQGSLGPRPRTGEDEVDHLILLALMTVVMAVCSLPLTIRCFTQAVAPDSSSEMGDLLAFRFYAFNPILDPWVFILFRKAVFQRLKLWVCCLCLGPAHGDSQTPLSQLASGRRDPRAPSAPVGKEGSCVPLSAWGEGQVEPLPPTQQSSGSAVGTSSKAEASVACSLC
Chain of Prostaglandin E2 receptor EP2 subtype (P43116 whole entry): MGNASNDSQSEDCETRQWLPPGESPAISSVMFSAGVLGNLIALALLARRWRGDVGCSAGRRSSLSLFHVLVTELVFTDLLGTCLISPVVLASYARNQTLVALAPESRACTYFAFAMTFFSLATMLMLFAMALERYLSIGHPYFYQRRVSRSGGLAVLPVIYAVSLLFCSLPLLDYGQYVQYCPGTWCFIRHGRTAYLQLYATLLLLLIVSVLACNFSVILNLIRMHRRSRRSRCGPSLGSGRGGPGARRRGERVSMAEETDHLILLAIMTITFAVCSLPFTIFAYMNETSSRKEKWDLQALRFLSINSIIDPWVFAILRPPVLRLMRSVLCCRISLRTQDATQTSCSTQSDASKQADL
Chain of Prostaglandin E2 receptor EP4 subtype (P35408 whole entry): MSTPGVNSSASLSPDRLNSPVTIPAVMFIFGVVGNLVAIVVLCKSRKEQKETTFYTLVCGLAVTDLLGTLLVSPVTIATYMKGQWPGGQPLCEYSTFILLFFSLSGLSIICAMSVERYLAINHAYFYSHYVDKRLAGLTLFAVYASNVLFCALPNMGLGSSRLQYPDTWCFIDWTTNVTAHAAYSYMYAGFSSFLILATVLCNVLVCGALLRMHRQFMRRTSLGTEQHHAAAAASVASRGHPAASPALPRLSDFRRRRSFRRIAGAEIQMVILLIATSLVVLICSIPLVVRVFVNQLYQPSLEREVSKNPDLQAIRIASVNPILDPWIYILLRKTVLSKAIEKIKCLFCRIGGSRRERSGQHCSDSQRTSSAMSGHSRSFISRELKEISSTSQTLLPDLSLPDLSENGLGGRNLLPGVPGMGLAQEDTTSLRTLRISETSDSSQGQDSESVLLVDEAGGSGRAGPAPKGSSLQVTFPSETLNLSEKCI

Structure (SMILES): O=C(O)CCC/C=C\C[C@@H]1[C@@H](/C=C/[C@@H](O)COc2ccccc2)[C@H](O)C[C@@H]1O
- pKa [1]: 4.77
- EC50 [2]: 186 nM
- EC50 [3]: 38 nM
- EC50 [4]: 510 nM
- IC50 [5]: 2 nM

Structure (SMILES): NCCCC(O)(P(=O)(O)O)P(=O)(O)O [ALENDRONIC ACID]
- Mineral apposition rate [6]: 0.63 µm/day

Structure (SMILES): CCCCC[C@H](O)/C=C/[C@@H]1[C@@H](C/C=C\CCCP(=O)(O)O)[C@@H](O)C[C@H]1O
- pKa [1]: 2.38
- IC50 [12]: 1000 nM

Structure (SMILES): O=C(O)CCC/C=C\CC1C(O)CC(O)C1/C=C/C(O)COc1cccc(Cl)c1 (centres undefined) [CLOPROSTENOL]
- Derived trabecular number [13]: 4.6 mM⁻¹
- Endosteal mineralizing surface [14]: 55.18%
- Derived trabecular thickness [15]: 85.8 µm
- Activity [16]: 26.44%
- Tissue area [17]: 4.78 mm
- Connectivity density [18]: 61.13 mm**-3
- Activity [19]: 42.04%
- Directly measured thickness [20]: 138 µm
- Trabecular no. [21]: 1.77
- Activity [22]: 22.99%
- Mineralizing apposition rate [23]: 1.6 µm/day
- Mineral apposition rate [24]: 1.09 µm/day
- Activity [25]: 9.5%
- Marrow area [26]: 0.7 mm
- Activity [27]: 286.86%
- Periosteal mineralizing surface [28]: 9.91%
- Trabecular thickness [29]: 53.9
- Endosteal eroded surface [30]: 2.22%

Structure (SMILES): CCCCC[C@H](O)/C=C/[C@@H]1[C@@H](C/C=C\CCC[PH](=O)O)[C@@H](O)C[C@H]1O
- pKa [1]: 3.39
- IC50 [7]: > 10000 nM
- IC50 [31]: > 10000 nM
- IC50 [8]: > 10000 nM
- IC50 [9]: > 10000 nM
- IC50 [10]: > 10000 nM
- IC50 [11]: > 10000 nM
- IC50 [5]: 114 nM
- IC50 [32]: > 10000 nM

The next lines start with the values.

- pKa [1]: 4.77
- IC50 [7]: > 10000 nM
- IC50 [8]: 220 nM
- IC50 [9]: > 10000 nM
- IC50 [10]: 110 nM
- IC50 [11]: > 10000 nM
Structure (SMILES): CCCCC[C@H](O)/C=C/[C@@H]1[C@@H](C/C=C\CCCC(=O)O)[C@@H](O)C[C@H]1O [DINOPROST]

- pKa [1]: 3.1
- IC50 [5]: 311 nM
Structure (SMILES): CCCCC[C@H](O)/C=C/[C@@H]1[C@@H](C/C=C\CCCP(C)(=O)O)[C@@H](O)C[C@H]1O

- pKa [1]: 3.24
- IC50 [5]: 4100 nM
Structure (SMILES): CCCCC[C@H](O)/C=C/[C@@H]1[C@@H](C/C=C\CCCP(=O)(O)CC)[C@@H](O)C[C@H]1O

- pKa [1]: 3.36
- IC50 [5]: 6700 nM
Structure (SMILES): CCCCC[C@H](O)/C=C/[C@@H]1[C@@H](C/C=C\CCCP(=O)(O)CCCC)[C@@H](O)C[C@H]1O

- pKa [1]: 2.36
- IC50 [12]: > 10000 nM
Structure (SMILES): CCCCC[C@H](O)/C=C/[C@@H]1[C@@H](C/C=C\CCCP(=O)(O)OCC)[C@@H](O)C[C@H]1O
